# Bioassay records from PubChem.
# In the library only some 4.6% were active in any assay of this set; here they are far more common.
# TAAR1 antagonist: human TAAR1 antagonism; inhibition, % at 3 µM; Q96RJ0; actives 1.5% (n = 360,000); AID 624466; CHO RD-HGA16 TAAR1, Fluo-8 calcium fluorescence, antagonist;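 active = inhibition above a per-plate cutoff, the mean inhibition of test compounds on that plate plus 3 SD, cut at about 49% in these data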
#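 Test system: RD-HGA16 CHO cells with stable hTAAR1 and Gα16 / Probe or stimulus: EC80 β-phenethylamine stimulus / Times: seeding 17-24 h prior, 75-min 37 °C, 30-min RT dye loading / Detection: Fluo-8 calcium-sensitive fluorescence / Read-out basis: % inhibition scaled between DMSO and EC80 PEA controls / Repeats: singlicate, one well per test compound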
# CHO parental Ca: signal in parental CHO cells, OX1R antagonist counter-screen; parental CHO-K1, ATP-induced calcium, Fluo-8 fluorescence; inhibition, % at 5.6 µM; actives 0.63% (n = 330,000);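 active = inhibition above that plate's mean sample inhibition plus 3 SD, cut at about 26% in these data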
#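 Measured by: calcium-sensitive Fluo-8 fluorescence / Test system: CHO parental line / Controls: ATP-challenged DMSO wells low, unchallenged DMSO wells high / Measure: % inhibition / Compound: single nominal dose of 5.6 µM per compound / Replicates: single well per compound, no replicates / Reagent: ATP as calcium-mobilizing challenge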
# OX1R antag-1: blocks the human orexin 1 receptor; CHO/OX1R cells, Fluo-8 calcium fluorescence, orexin A; AID 434989; inhibition, % at 5 µM; O43613; actives 0.43% (n = 330,000);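 active = inhibition above its plate's threshold, mean inhibition of all tested compounds on the plate plus 3 SD, cut at about 37% in these data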
# Target sequence (O43613 whole entry, looked up): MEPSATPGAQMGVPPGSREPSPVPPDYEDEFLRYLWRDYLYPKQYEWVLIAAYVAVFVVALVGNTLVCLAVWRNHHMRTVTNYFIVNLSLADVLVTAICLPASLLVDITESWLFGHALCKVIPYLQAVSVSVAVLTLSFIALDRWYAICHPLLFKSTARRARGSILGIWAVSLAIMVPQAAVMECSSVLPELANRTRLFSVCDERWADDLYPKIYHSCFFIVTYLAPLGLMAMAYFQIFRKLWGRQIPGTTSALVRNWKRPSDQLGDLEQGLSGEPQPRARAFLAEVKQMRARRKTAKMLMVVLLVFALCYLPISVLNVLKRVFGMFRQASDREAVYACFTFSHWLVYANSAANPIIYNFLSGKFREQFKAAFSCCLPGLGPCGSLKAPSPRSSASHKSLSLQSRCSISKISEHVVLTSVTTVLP
# TAAR1 ag: agonists of human TAAR1; Q96RJ0; CHO RD-HGA16 TAAR1, Fluo-8 calcium fluorescence; vehicle wells 0%, saturating PEA agonist 100%; activation, % at 3 µM; actives 0.99% (n = 360,000);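 active = activation above the mean activation of all test compounds in the run plus 3 SD, cut at about 38% in these data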
#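 System: CHO RD-HGA16 cells carrying human TAAR1 plus Gα16; Incubation: 17-24 h seeding, 75 min 37 °C dye, 30 min RT; Measured by: Fluo-8 fluorescence, 5 s baseline then 140 s kinetic read; Control set: DMSO and PEA EC100; Replication: single well for each compound.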
# OX1R antag-2: antagonists of human orexin 1 receptor (OX1R); O43613; OX1R-expressing cells, FRET antagonist read-out; inhibition, % at 6.6 µM; actives 1.8% (n = 330,000); in the data active = inhibition mostly above about 38%, no sharp cut-off; inactive = mostly below about 40%
# GPR7 antagonist: blocks human GPR7 receptor signaling; actives 1.1% (n = 290,000); P48145; GPR7-expressing cells, fluorescence antagonist assay; inhibition, % at 4.4 µM; AID 1861; in the data active = inhibition above about 16%, passing the limit was not always enough;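 also: cells stimulated with the agonist NPW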
# nonsel antag count: nonselective antagonism, TAAR1 counter-screen. counterscreen cell line, calcium fluorescence, antagonist mode. inhibition, % at 3 µM. actives 77% (n = 2,400). AID 651780. shares compounds with TAAR1 antagonist; in the data active = inhibition above about 22%;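 also: CHO-Ga16 host cells stimulated with ATP at an EC80 level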
# TAAR1 ant conf: confirmation of human TAAR1 antagonists | shares compounds with TAAR1 antagonist | TAAR1-expressing cells, fluorescence antagonist read-out | inhibition, % at 3 µM | AID 651785 | actives 40% (n = 2,400); in the data active = inhibition above about 49%;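 also: CHO-Ga16 host cells challenged with agonist PEA near its EC80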
# Ga16 nonsel ag: counter-screen for TAAR1 antagonists: nonselective Ga16 agonists; shares compounds with TAAR1 antagonist; actives 18% (n = 2,400); Ga16-expressing cells, calcium fluorescence, agonist counterscreen; activation, % at 3 µM; in the data active = activation above about 12%
# TAAR1 ag count: counter-screen for human TAAR1 antagonists: TAAR1 agonists | shares compounds with TAAR1 antagonist | hTAAR1 cell line, fluorescence activation, agonist mode | activation, % at 3 µM | actives 2% (n = 2,400); in the data active = activation above about 37%;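 also: CHO cells stably expressing TAAR1 with calcium dye readout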
# Hits are given with their value; – = inactive; · = no result shown.
SMILES,TAAR1 antagonist,CHO parental Ca,OX1R antag-1,TAAR1 ag,OX1R antag-2,GPR7 antagonist,nonsel antag count,TAAR1 ant conf,Ga16 nonsel ag,TAAR1 ag count
CCOC(=O)c1c(C)[nH]c(C(=O)COC(=O)c2[nH]c(C)c(C(C)=O)c2C)c1C,77,–,–,–,–,–,63,66,15,–
CCN(CC)C(=O)c1cccc(-c2csc(C(C)(O)c3cccc(OC)c3)n2)c1 (configuration not stated),78,·,·,–,·,·,46,59,15,–
O=S(=O)(c1cccs1)N1CCCc2nc(-c3ccccc3)ccc21,–,·,·,–,·,·,·,·,·,·
Cc1cc(OCC(=O)OCC(=O)Nc2cc(S(=O)(=O)N3CCOCC3)ccc2Cl)ccc1Cl,64,–,–,–,–,·,36,–,14,–
C[C@@H]1CC=C[C@@H]2[C@H]1C(=O)N(Cc1ccccc1)[C@H]2c1ccccc1Br,70,–,–,–,–,·,–,–,–,–
CCOC(=O)C1CCN(C(=O)c2cc(S(=O)(=O)N3CCCCCC3)ccc2OC)CC1,–,–,–,–,–,·,·,·,·,·
CCCN1CCN(CCCNC(=O)CN2C(=O)COc3ccc(C(C)(C)C)cc32)CC1,–,·,·,–,·,·,·,·,·,·
CCOC(=O)c1ccc(-c2ccc(/C=N/NC(=O)CN(c3ccccc3Br)S(C)(=O)=O)o2)cc1,57,–,–,–,–,–,29,–,–,–
CCC(CC)C(C(=O)NCc1ccccc1)N1CCN(c2cccc(C)c2C)CC1 (configuration not stated),–,·,·,–,·,·,·,·,·,·
CC(C)Oc1ccc(CN2CCC2(C)C(=O)Nc2cnc3ccccc3c2)cc1 (configuration not stated),–,·,·,–,·,·,·,·,·,·
CC(C)N(Cc1nccn1C)C(=O)c1cc(COc2ccc3ncccc3c2)on1,–,–,–,–,–,–,·,·,·,·
CC(=NNC(=S)Nc1ccccc1)c1ccccn1,–,·,·,–,·,·,·,·,·,·
Cc1nc(N2CCN(c3ccccn3)CC2)c2c(C)c(C(=O)N3CCN(c4ccc(F)cc4)CC3)sc2n1,–,–,–,–,–,–,·,·,·,·
COc1cc(NC(=O)C2CC(c3c(F)cccc3Cl)=NO2)cc(OC)c1OC (configuration not stated),62,–,–,–,–,–,35,–,13,–
CS(=O)(=O)NNC(=O)C1Cc2c(ccc3ccccc23)O1 (configuration not stated),–,–,–,–,–,–,·,·,·,·
Cn1cnc([N+](=O)[O-])c1Sc1nnc(-c2ccccc2)c(-c2ccccc2)n1,–,·,·,–,·,·,·,·,·,·
Cc1cccc(N2CCN(C3=NC(=O)/C(=C\c4cn[nH]c4-c4ccccc4)S3)CC2)c1,61,–,–,–,–,–,41,59,–,–
C=CC[C@H](CC(=O)NCCO)C(=O)N[C@H](COC(=O)[C@H](CC=C)CC(=O)OC(C)(C)C)Cc1c[nH]c2ccccc12,49,–,–,–,–,·,–,–,–,–
C=CCN=C1NC(c2ccc(Cl)cc2)C(C(=O)OC)=C(C)N1C (configuration not stated),–,·,·,–,·,·,·,·,·,·
CN(CCOC(=O)/C=C/c1ccccc1)C(C)(C)C,–,–,–,–,–,–,·,·,·,·
COc1ccc(NC(=O)C2(C)CCN2C(=O)c2ccc(C(C)(C)C)cc2)cc1OC (configuration not stated),–,·,·,–,·,·,·,·,·,·
C#CCNC[C@@H]1CSCCS(=O)(=O)N1,–,·,·,–,·,·,·,·,·,·
COc1ccccc1N(C)S(=O)(=O)c1ccc(C(=O)NCc2ccc3c(c2)OCO3)cc1,67,–,–,–,–,–,31,53,–,–
O=C(c1cc(-c2ccncc2)nc2ccccc12)N1CCN(S(=O)(=O)/C=C/c2ccccc2)CC1,70,–,–,–,–,–,29,–,–,–
Brc1ccccc1-c1nc2c3ccccc3ncn2n1,53,–,–,–,–,·,–,–,–,–
SMILES,TAAR1 antagonist,CHO parental Ca,OX1R antag-1,TAAR1 ag,OX1R antag-2,GPR7 antagonist,nonsel antag count,TAAR1 ant conf,Ga16 nonsel ag,TAAR1 ag count
CCC(C)Nc1nc(-c2cccc(OC)c2O)nc2ccccc12 (configuration not stated),57,–,–,–,–,–,–,–,–,–
COc1ccc2c(c1OC)C(=O)N1c3ccccc3C(=O)N(c3ccc(F)cc3)C21 (configuration not stated),82.1,–,–,–,–,–,28.0,49.4,–,–
COc1ccc(N2CCN(C(c3ccccc3OC)c3nnnn3C3CCCC3)CC2)cc1 (configuration not stated),–,·,·,–,·,–,·,·,·,·
O=C(COC(=O)c1ccc(O)cc1)Nc1cc(S(=O)(=O)N2CCCCCC2)ccc1Cl,62,·,·,–,·,·,38,52,–,–
COc1ccc2c(c1OC)C(=O)N1c3ccccc3C(=O)N(c3ccccc3)C21 (configuration not stated),62.8,–,–,–,–,–,32.3,51.4,12.2,–
CN(C)S(=O)(=O)c1cccc(-c2nn(-c3ccccc3)cc2/C=C2\SC(=S)NC2=O)c1,68,–,–,–,–,–,59,56,–,–
Fc1cc(F)cc(Nc2nc(Cl)nc(NC3CCCC3)n2)c1,56,–,–,–,–,·,–,–,–,–
C/C(=N\NC(=O)c1nnn(-c2nonc2N)c1-c1cccs1)c1ccc(O)cc1,–,–,–,–,–,–,·,·,·,·
Cc1ccccc1[C@]1(C)ON(c2ccccc2C(F)(F)F)C1=O,·,–,–,·,–,·,·,·,·,·
COC(=O)C(c1ccccc1)C(CC(=O)c1ccccc1)c1ccccc1 (configuration not stated),76,·,·,–,·,·,–,–,–,–
COc1ccc(CN2C[C@@]3(O)CC[C@@H](O)[C@@H](OC)[C@@H]3[C@@]2(C)[C@H](O)CC=C(C)C)cc1,–,·,·,–,·,·,·,·,·,·
COc1ccc(CCNc2oc(COc3ccc(Br)cc3)nc2C#N)cc1OC,93,–,–,–,–,–,47,65,–,–
Cc1coc(NC(=O)CSc2nc(-c3ccc(Cl)cc3)cc(C(F)(F)F)c2C#N)n1,·,–,–,·,–,–,–,·,–,·
O=[N+]([O-])c1c(Nc2ccc(Br)cc2)ccc2nonc12,–,–,–,–,–,–,·,·,·,·
CCCCNC(=O)C[C@H]1C[C@@]2(C(=O)OC)C(=C[C@H](C(C)(C)C)O[C@@H]2C)N(CCC2=CCCCC2)C1=O,–,·,·,–,·,·,·,·,·,·
